Measured values pooled from the literature.
Protocols differ between the studies behind these lines.
FGFR2: Fibroblast growth factor receptor 2 (FGFR2, Homo sapiens, UniProt P21802)

SMILES	target	read-out	action	method	tested at	quantity	result
CCN(CC)CCNC(=O)c1c(C)[nH]c(/C=C2\C(=O)Nc3ccc(F)cc32)c1C	FGFR2	enzyme activity	inhibitor	–	10 µM	inhibition	94%
CN(C)C1CCN(CC#Cc2nn(C3CCCC3)c3nc(NCc4ccccc4)ncc23)C1 (centres unmarked)	FGFR2	enzyme activity	inhibitor	FRET	1 µM	inhibition	8%
CC/C(=N\NC(=O)NCc1cccc(O)c1)c1ccc(O)c(C)c1O	Fibroblast growth factor receptor 2 (FGFR2, Homo sapiens, UniProt P21802, V564I)	enzyme activity	inhibitor	–	0.1 µM	inhibition	-2.7%
CC(C)(C)c1nc2c(s1)c1nc(N)ncc1c1ccc(NS(=O)(=O)c3c(F)cccc3F)c(F)c12	FGFR2	enzyme activity	inhibitor	radiometric	1 µM	remaining activity	91%
C[C@@]1(Cc2ccc(C#N)cc2)C(=O)N(c2cc(Cl)cc(Cl)c2)c2ncc(C(=O)NC3(c4nc(C5CCC5)no4)CC3)n21	FGFR2	cell-free assay	–	competition with immobilised ligand	1 µM	remaining binding	100%
Nc1ncnc2occ(-c3ccc(NC(=O)Nc4cc(C(F)(F)F)ccc4F)cc3)c12	FGFR2	cell-free assay	–	–	20 µM	remaining signal	0%
Cc1cc(NC(=O)c2cccc3cc(-c4cccc5[nH]nc(N)c45)ccc23)ccc1F	FGFR2	enzyme activity	inhibitor	–	0.1 µM	activity vs control	98%
O=c1nc(-c2ccccn2)sc2ccccc12	FGFR2	cell-free assay	–	competition with immobilised ligand	1 µM	remaining binding	100%
O=C(Nc1cnn(-c2csc(C(=O)NC3COC3)c2)c1)Nc1ccccc1Cl	FGFR2	enzyme activity	inhibitor	–	5 µM	remaining activity	95.6%
Cc1ccc(Nc2nccc(N(C)c3ccc4c(C)n(C)nc4c3)n2)cc1S(N)(=O)=O	FGFR2	enzyme activity	inhibitor	–	0.3 µM	inhibition	92%
CN(c1ccnc(CNc2nc(Nc3ccc4c(c3)CC(=O)N4)ncc2C(F)(F)F)n1)S(C)(=O)=O	FGFR2	cell-free assay	–	competition with immobilised ligand	1 µM	remaining binding	59%
Nc1nc(Nc2ccc(S(N)(=O)=O)cc2)nn1C(=O)c1c(F)cccc1F	FGFR2	cell-free assay	–	–	0.5 µM	remaining signal	79.7%
C[C@@H]1CN(c2cc(-c3n[nH]c4ccc(OC5(C)CC5)cc34)ncn2)C[C@H](C)O1	FGFR2	cell-free assay	–	competition with immobilised ligand	0.1 µM	remaining binding	96%
Cc1ccc(NC(=O)c2ccc(C)c(C(F)(F)F)c2)cc1C#Cc1nn(C2CCC(O)CC2)c2ncnc(N)c12 (centres unmarked)	FGFR2	cell-free assay	–	–	10 µM	remaining signal	0%
CCCOc1ccc(OC)c(F)c1C(=O)c1ccc(C(=O)N[C@@H]2CNC[C@H]2NC(=O)c2ccc3[nH]ncc3c2)cc1	FGFR2	enzyme activity	inhibitor	–	10 µM	remaining activity	70%
COc1cc2c(Nc3ccc(Br)cc3F)ncnc2cc1OCC1CCN(C)CC1	FGFR2	cell-free assay	–	–	0.5 µM	remaining signal	38.4%
Cc1cnc(NC2CCOCC2)nc1-n1cnc(C(=O)NC(CN)c2cc(F)cc(Cl)c2)c1 (centres unmarked)	Fibroblast growth factor receptor 2 (FGFR2, Homo sapiens, UniProt P21802, N549H)	enzyme activity	inhibitor	radiometric	1 µM	remaining activity	99%
CN(C)CC#Cc1ccc(OCCCc2sc(N3CCc4cccc(C(=O)Nc5nc6ccccc6s5)c4C3)nc2C(=O)O)c(F)c1	FGFR2	cell-free assay	–	competition with immobilised ligand	1 µM	remaining binding	98%
CNC(=O)c1cc(Oc2ccc(NC(=O)Nc3ccc(Cl)c(C(F)(F)F)c3)cc2)ccn1	FGFR2	enzyme activity	inhibitor	–	10 µM	inhibition	98%
COc1cc2c(N3CCN(C(=O)Nc4ccc(OC(C)C)cc4)CC3)ncnc2cc1OCCCN1CCCCC1	FGFR2	cell-free assay	–	–	0.5 µM	remaining signal	99.8%
CO[C@@H](C)c1c(Nc2ccc([C@H](N(C)C(=O)C3CCS(=O)(=O)CC3)C(F)(F)F)cc2)cnc2cc(Cl)nn12	FGFR2	cell-free assay	–	competition with immobilised ligand	1 µM	remaining binding	91%
Cc1ccc(C(=O)Nc2ccc(CN3CCN(C)CC3)c(C(F)(F)F)c2)cc1C#Cc1cnc2cccnn12	FGFR2	cell-free assay	–	–	23.5 nM	remaining signal	32%
CN([C@@H]1CCc2c(CC(=O)O)c3ccccc3n2C1)S(=O)(=O)c1ccc(F)cc1	FGFR2	cell-free assay	–	competition with immobilised ligand	1 µM	remaining binding	80%
N#CCCc1ccc2c(c1)-c1[nH]c3ccc([N+](=O)[O-])cc3c1CC(=O)N2	FGFR2	cell-free assay	–	–	0.5 µM	remaining signal	93.2%
O=C(Nc1cccnn1)N1CCC(=Cc2cccc(Oc3ccc(C(F)(F)F)cn3)c2)CC1	FGFR2	cell-free assay	–	competition with immobilised ligand	1 µM	remaining binding	96%
CNc1cccc2cc(C(=O)Nc3ccc(C(=O)O)cc3)c(=O)[nH]c12	FGFR2	enzyme activity	inhibitor	–	10 µM	inhibition	-1%
